In ChEMBL document CHEMBL4373711, “Development of 3,5-Dinitrophenyl-Containing 1,2,4-Triazoles and Their Trifluoromethyl Analogues as Highly Efficient Antitubercular Agents Inhibiting Decaprenylphosphoryl-β-d-ribofuranose 2'-Oxidase” (J Med Chem, 2019):
Converted amounts (≈) assume the structure as drawn. The source made the active and inactive calls. No cut-off for these calls is given here.

Legend:
[1] = tested on: Mycobacterium tuberculosis; test: Antitubercular activity against Mycobacterium tuberculosis H37Rv; type: functional
Mycobacterium kansasii [2] = test: Antimycobacterial activity against Mycobacterium kansasii 6509/96 after 7 days; type: functional; settings: 6509/96, 168 h
How it was run: (§1)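 Microdilution in Šula's semisynthetic medium; compounds in DMSO at 32–0.03 µM. Inoculum from 1.0 McFarland suspension diluted 10-4. […] Isoniazid and rifampicin as reference drugs.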

HepG2 = test: Cytotoxicity against human HepG2 cells assessed as reduction in cell viability after 48 hrs by CellTiter 96 aqueous one solution assay; type: cell-based; settings: HepG2, 48 h
Mycobacterium kansasii [3] = test: Antimycobacterial activity against Mycobacterium kansasii 6509/96 after 14 days; type: functional; settings: 6509/96, 336 h; how it was run: as §1
Pseudomonas aeruginosa = test: Antibacterial activity against Pseudomonas aeruginosa ATCC 27853 CCM 3955 at highest concentration measured after 24 to 48 hrs by alamar blue dye based broth microdilution assay; type: functional, organism-based
[4] = tested on: Staphylococcus epidermidis; test: Antibacterial activity against Staphylococcus epidermidis at highest concentration measured after 24 to 48 hrs by alamar blue dye based broth microdilution assay; type: functional, organism-based
[5] = tested on: Mycobacterium tuberculosis; test: Antimycobacterial activity against Mycobacterium tuberculosis H37Rv CNCTC My 331/88 after 14 days; type: functional; settings: H37Rv CNCTC My 331/88, 336 h
How it was run: (§2)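 M. tuberculosis strains (H37Rv and clinical MDR/XDR isolates) tested by microdilution in Šula's semisynthetic medium. Compounds were dissolved in DMSO and tested at 32 to 0.03 µM in twofold steps. Inoculum was a 1.0 McFarland suspension diluted 10-3. Plates were incubated at 37 °C and read at 14 and 21 days.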

Escherichia coli = test: Antibacterial activity against Escherichia coli ATCC 25922 CCM 3954 at highest concentration measured after 24 to 48 hrs by alamar blue dye based broth microdilution assay; type: functional, organism-based
[6] = tested on: Trichophyton interdigitale; test: Antifungal activity against Trichophyton interdigitale ATCC 9533 CCM 8377 at highest concentration measured after 72 to 120 hrs by alamar blue dye based broth microdilution assay; type: functional
Staphylococcus aureus [7] = test: Antibacterial activity against methicillin-resistant Staphylococcus aureus subsp. aureus ATCC 43300 CCM 4750 at highest concentration measured after 24 to 48 hrs by alamar blue dye based broth microdilution assay; type: functional, organism-based
Candida albicans = test: Antifungal activity against Candida albicans ATCC 24433 CCM 8320 at highest concentration measured after 24 to 48 hrs by alamar blue dye based broth microdilution assay; type: functional, organism-based
[8] = Genotoxicity in Salmonella typhimurium TA100 at 30 uM in presence of rat liver S9 fraction by Ames test; type: toxicity, subcellular; settings: salmonella enterica subsp. enterica serovar typhimurium, s9, 30 µM
How it was run: (§3)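 Microplate fluctuation Ames reverse-mutation test following kit instructions; TA98 detects frameshift and TA100 base-exchange mutations. Compound at 30 µM final with Aroclor-1254-induced rat liver S9 plus cofactors.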

Mycobacterium avium [9] = test: Antimycobacterial activity against Mycobacterium avium CNCTC My 330/88 after 21 days; type: functional; settings: CNCTC My 330/88, 504 h
How it was run: (§4)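 M. avium was tested by microdilution in Šula's semisynthetic medium, with compounds dissolved in DMSO and serially diluted from 1000 down to 1. Inoculum was a 1.0 McFarland suspension diluted 10-5. Plates were incubated at 37 °C and read at 14 and 21 days. […] Isoniazid and rifampicin served as standards.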

Mycobacterium avium [10] = test: Antimycobacterial activity against Mycobacterium avium CNCTC My 330/88 after 14 days; type: functional; settings: CNCTC My 330/88, 336 h; how it was run: as §4
Staphylococcus aureus [11] = test: Antibacterial activity against Staphylococcus aureus subsp. aureus ATCC 29213 CCM 4223 at highest concentration measured after 24 to 48 hrs by alamar blue dye based broth microdilution assay; type: functional, organism-based
[12] = tested on: Mycobacterium tuberculosis; test: Antimycobacterial activity against XDR Mycobacterium tuberculosis Praha 131 after 21 days; type: functional; settings: Praha 131, 504 h; how it was run: as §2
Mycobacterium kansasii [13] = test: Antimycobacterial activity against Mycobacterium kansasii 6509/96 after 21 days; type: functional; settings: 6509/96, 504 h; how it was run: as §1
Mycobacterium kansasii [14] = test: Antimycobacterial activity against Mycobacterium kansasii CNCTC My 235/80 after 7 days; type: functional; settings: CNCTC My 235/80, 168 h; how it was run: as §1
[15] = tested on: Mycobacterium tuberculosis; test: Antimycobacterial activity against XDR Mycobacterium tuberculosis Praha 131 after 14 days; type: functional; settings: Praha 131, 336 h; how it was run: as §2
Enterococcus faecalis = test: Antibacterial activity against Enterococcus faecalis ATCC 29212 CCM 4224 at highest concentration measured after 24 to 48 hrs by alamar blue dye based broth microdilution assay; type: functional, organism-based
Pichia kudriavzevii = test: Antifungal activity against Candida krusei ATCC 6258 CCM8271 at highest concentration measured after 24 to 48 hrs by alamar blue dye based broth microdilution assay; type: functional, organism-based
[16] = tested on: Mycobacterium tuberculosis; test: Antimycobacterial activity against Mycobacterium tuberculosis H37Rv CNCTC My 331/88 after 21 days; type: functional; settings: H37Rv CNCTC My 331/88, 504 h; how it was run: as §2
Serratia marcescens = test: Antibacterial activity against Serratia marcescens at highest concentration measured after 24 to 48 hrs by alamar blue dye based broth microdilution assay; type: functional, organism-based
Aspergillus flavus = test: Antifungal activity against Aspergillus flavus CCM 8363 at highest concentration measured after 24 to 48 hrs by alamar blue dye based broth microdilution assay; type: functional, organism-based
Mycobacterium kansasii [17] = test: Antimycobacterial activity against Mycobacterium kansasii CNCTC My 235/80 after 14 days; type: functional; settings: CNCTC My 235/80, 336 h; how it was run: as §1
Candida tropicalis = test: Antifungal activity against Candida tropicalis ATCC 750 CCM 8264 at highest concentration measured after 24 to 48 hrs by alamar blue dye based broth microdilution assay; type: functional, organism-based
Candida parapsilosis = test: Antifungal activity against Candida parapsilosis ATCC 22019 CCM 8260 at highest concentration measured after 24 to 48 hrs by alamar blue dye based broth microdilution assay; type: functional, organism-based
[18] = Cytotoxicity against human HepG2 cells assessed as cell viability at 30 uM after 48 hrs by CellTiter 96 aqueous one solution assay relative to control; type: cell-based; settings: read-out: Activity
How it was run: (§5)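 HepG2 (DMEM, 10% FBS, 1 mM pyruvate) or A431 (DMEM, 10% FBS) seeded 10,000 cells/well, 24 h at 37 °C, 5% CO2, then 30 µM compound for 48 h. MTS reagent 60 min, absorbance 490 nm, background subtracted; 0.1% DMSO vehicle = 100%, 10% SDS = 0% viability.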

Aspergillus fumigatus = test: Antifungal activity against Aspergillus fumigatus ATCC 204305 at highest concentration measured after 24 to 48 hrs by alamar blue dye based broth microdilution assay; type: functional, organism-based
A-431 = test: Cytotoxicity against human A431 cells assessed as reduction in cell viability after 48 hrs by CellTiter 96 aqueous one solution assay; type: cell-based; settings: A-431, 48 h
Mycobacterium kansasii [19] = test: Antimycobacterial activity against Mycobacterium kansasii CNCTC My 235/80 after 21 days; type: functional; settings: CNCTC My 235/80, 504 h; how it was run: as §1
Klebsiella pneumoniae = test: Antibacterial activity against Klebsiella pneumoniae at highest concentration measured after 24 to 48 hrs by alamar blue dye based broth microdilution assay; type: functional, organism-based
Lichtheimia corymbifera = test: Antifungal activity against Lichtheimia corymbifera CCM 8077 at highest concentration measured after 24 to 48 hrs by alamar blue dye based broth microdilution assay; type: functional, organism-based
[20] = Cytotoxicity against human A431 cells assessed as cell viability at 30 uM after 48 hrs by CellTiter 96 aqueous one solution assay relative to control; type: cell-based, A-431; settings: read-out: Activity; how it was run: as §5
[21] = Genotoxicity in Salmonella typhimurium TA98 at 30 uM in presence of rat liver S9 fraction by Ames test; type: toxicity, subcellular; settings: salmonella enterica subsp. enterica serovar typhimurium, s9, 30 µM; how it was run: as §3

Q: Which MIC [1] does the source give for `C[C@]1(COc2ccc(N3CCC(Oc4ccc(OC(F)(F)F)cc4)CC3)cc2)Cn2cc([N+](=O)[O-])nc2O1` here?
A: The MIC was 0.023 µM (≈ 0.0123 µg/mL).

Q: Which MIC [1] does the source give for `O=c1nc(N2CCN(CC3CCCCC3)CC2)sc2c([N+](=O)[O-])cc(C(F)(F)F)cc12` [MACOZINONE] here?
A: The MIC was 0.0004 µM (≈ 0.000183 µg/mL).

Q: For `COc1nc2ccc(Br)cc2cc1[C@@H](c1ccccc1)[C@@](O)(CCN(C)C)c1cccc2ccccc12` [BEDAQUILINE], which MIC [1] is on record?
A: The MIC was 0.05 µM (≈ 0.0278 µg/mL).

Q: Which MIC99 (Mycobacterium kansasii [2]) does the source give for `Cn1c(SCc2ccc(Cl)cc2)nnc1-c1cc([N+](=O)[O-])cc([N+](=O)[O-])c1` here?
A: Its MIC99 is 0.125 µM (≈ 0.0507 µg/mL).

Q: And the IC50 (HepG2)?
A: Its IC50 is greater than 30 µM.

Q: What about the MIC99 (Mycobacterium kansasii [3]) of the same molecule?
A: The MIC99 was 0.25 µM (≈ 0.101 µg/mL).

Q: What about the Activity (Pseudomonas aeruginosa) of the same molecule?
A: The Activity was “inactive”.

Q: And the Activity [4]?
A: The Activity was “inactive”.

Q: And the MIC99 [5]?
A: The MIC99 was 0.125 µM (≈ 0.0507 µg/mL).

Q: And the Activity (Escherichia coli)?
A: The Activity was “inactive”.

Q: And the Activity [6]?
A: The Activity was “inactive”.

Q: And the Activity (Staphylococcus aureus [7])?
A: Its Activity is “inactive”.

Q: And the Activity (Candida albicans)?
A: Its Activity is “inactive”.

Q: What about the Activity [8] of the same molecule?
A: The Activity was “Non-Toxic”.

Q: What about the MIC99 (Mycobacterium avium [9]) of the same molecule?
A: The MIC99 was 8 µM (≈ 3.25 µg/mL).

Q: And the MIC99 (Mycobacterium avium [10])?
A: Its MIC99 is 8 µM (≈ 3.25 µg/mL).

Q: What about the Activity (Staphylococcus aureus [11]) of the same molecule?
A: Its Activity is “inactive”.

Q: And the MIC99 [12]?
A: The MIC99 was 0.125 µM (≈ 0.0507 µg/mL).

Q: What about the MIC99 (Mycobacterium kansasii [13]) of the same molecule?
A: Its MIC99 is 0.5 µM (≈ 0.203 µg/mL).

Q: What about the MIC99 (Mycobacterium kansasii [14]) of the same molecule?
A: Its MIC99 is 0.25 µM (≈ 0.101 µg/mL).

Q: And the MIC99 [15]?
A: The MIC99 was 0.125 µM (≈ 0.0507 µg/mL).

Q: What about the Activity (Enterococcus faecalis) of the same molecule?
A: The Activity was “inactive”.

Q: And the Activity (Pichia kudriavzevii)?
A: The Activity was “inactive”.

Q: What about the MIC99 [16] of the same molecule?
A: Its MIC99 is 0.125 µM (≈ 0.0507 µg/mL).

Q: What about the Activity (Serratia marcescens) of the same molecule?
A: Its Activity is “inactive”.

Q: And the Activity (Aspergillus flavus)?
A: The Activity was “inactive”.

Q: What about the MIC99 (Mycobacterium kansasii [17]) of the same molecule?
A: Its MIC99 is 0.5 µM (≈ 0.203 µg/mL).

Q: What about the Activity (Candida tropicalis) of the same molecule?
A: The Activity was “inactive”.

Q: And the Activity (Candida parapsilosis)?
A: The Activity was “inactive”.

Q: What about the viability at 48 h, 30 µM [18] of the same molecule?
A: The viability at 48 h, 30 µM was 104%.

Q: And the Activity (Aspergillus fumigatus)?
A: The Activity was “inactive”.

Q: What about the IC50 (A-431) of the same molecule?
A: The IC50 was greater than 30 µM.

Q: What about the MIC99 (Mycobacterium kansasii [19]) of the same molecule?
A: Its MIC99 is 0.5 µM (≈ 0.203 µg/mL).

Q: What about the Activity (Klebsiella pneumoniae) of the same molecule?
A: The Activity was “inactive”.

Q: And the Activity (Lichtheimia corymbifera)?
A: Its Activity is “inactive”.

Q: And the viability at 48 h, 30 µM [20]?
A: Its viability at 48 h, 30 µM is 85%.

Q: And the Activity [21]?
A: The Activity was “Non-Toxic”.

Q: For `O=[N+]([O-])c1cn2c(n1)OC[C@@H](OCc1ccc(OC(F)(F)F)cc1)C2` [PRETOMANID], which MIC [1] is on record?
A: Its MIC is 0.05 to 0.7 µM (≈ 0.018 to 0.251 µg/mL).
